Measurements as given in ChEMBL document CHEMBL1955830, “Substituted azaquinazolinones as modulators of GHSr-1a for the treatment of type II diabetes and obesity” (Bioorg Med Chem Lett, 2012).

Key:
[1] = biological target: Growth hormone secretagogue receptor type 1 (Homo sapiens, UniProt Q92847); test: Displacement of [125I]-Ghrelin from human GHSR membranes overexpressing GSH-R1a by scintillation counting
Summary of the method: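 Binding affinity (Ki) at GHS-R1a was measured by 125I-ghrelin displacement using commercial human GHS-R1a membranes.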

[2] = Antagonist activity at mouse GSH-R1a receptor expressed in HEK293 cells assessed as inhibition of ghrelin-induced calcium mobilization after 5 mins by FLIPR assay; assay type: functional, cell-based; conditions: HEK293, 5 min
Summary of the method: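 Functional antagonism was measured as IC50 in a FLIPR Ca2+ mobilisation assay.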

[3] = biological target: T1, Muscarinic acetylcholine receptor M2 (Homo sapiens) (UniProt P08172); test: Inhibition of muscarinic M2 receptor at 10 uM
T1 sequence (whole entry): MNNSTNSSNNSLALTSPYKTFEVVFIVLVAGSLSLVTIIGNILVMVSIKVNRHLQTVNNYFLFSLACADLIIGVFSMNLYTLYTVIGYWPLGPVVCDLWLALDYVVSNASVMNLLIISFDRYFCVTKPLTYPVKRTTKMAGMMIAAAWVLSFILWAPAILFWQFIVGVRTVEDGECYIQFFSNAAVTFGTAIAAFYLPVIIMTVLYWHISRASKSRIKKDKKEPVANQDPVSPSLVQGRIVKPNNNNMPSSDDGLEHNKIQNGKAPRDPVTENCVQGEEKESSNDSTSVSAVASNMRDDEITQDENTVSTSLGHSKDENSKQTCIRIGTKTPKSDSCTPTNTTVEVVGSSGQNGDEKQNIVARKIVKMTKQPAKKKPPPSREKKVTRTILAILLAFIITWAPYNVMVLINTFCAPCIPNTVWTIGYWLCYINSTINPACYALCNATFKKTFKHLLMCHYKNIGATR

[4] = biological target: 5-hydroxytryptamine receptor 2B (Homo sapiens) (UniProt P41595); test: Inhibition of 5-HT2B at 10 uM
[5] = biological target: T2, Muscarinic acetylcholine receptor M1 (Homo sapiens) (UniProt P11229); test: Inhibition of muscarinic M1 receptor at 10 uM
T2 sequence (whole entry): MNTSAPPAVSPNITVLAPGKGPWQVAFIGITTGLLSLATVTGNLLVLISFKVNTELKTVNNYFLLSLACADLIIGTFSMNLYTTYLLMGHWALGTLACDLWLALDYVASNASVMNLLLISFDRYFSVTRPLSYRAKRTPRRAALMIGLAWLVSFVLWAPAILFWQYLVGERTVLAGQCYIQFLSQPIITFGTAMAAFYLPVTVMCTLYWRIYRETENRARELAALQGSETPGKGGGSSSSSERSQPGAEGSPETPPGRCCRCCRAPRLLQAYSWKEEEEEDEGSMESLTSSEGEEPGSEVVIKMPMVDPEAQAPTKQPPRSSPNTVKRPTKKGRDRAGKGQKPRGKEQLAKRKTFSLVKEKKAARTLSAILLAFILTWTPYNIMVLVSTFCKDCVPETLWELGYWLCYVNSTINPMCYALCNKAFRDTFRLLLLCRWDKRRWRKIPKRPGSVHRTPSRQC

[6] = biological target: Voltage-gated inwardly rectifying potassium channel KCNH2 (Homo sapiens, UniProt Q12809); test: Inhibition of human Erg by patch clamp assay; conditions: for pIC50: human
[7] = Volume of distribution at steady state in Sprague-Dawley rat at 1 mg/kg, iv; assay type: ADME, organism-based; design: dose 1 mg/kg, route intravenous; conditions: in vivo, read-out: Vdss
Summary of the method: (§1)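 Male Sprague-Dawley rats were dosed with compound formulated in 20% trappsol in water for injection as the vehicle.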

[8] = AUC in Sprague-Dawley rat at 1 mg/kg, iv; assay type: ADME, organism-based; design: dose 1 mg/kg, route intravenous; conditions: plasma; summary of the method: as §1
[9] = Oral bioavailability in Sprague-Dawley rat at 1 mg/kg; assay type: ADME, organism-based; conditions: in vivo, 3 mg/kg, in the assay text read “3 mg/kg” for “1 mg/kg”; summary of the method: as §1
[10] = AUC in Sprague-Dawley rat at 3 mg/kg, po; assay type: ADME, organism-based; design: dose 3 mg/kg, route oral; conditions: plasma; summary of the method: as §1
[11] = test system: Rattus norvegicus; test: Clearance in Sprague-Dawley rat at 1 mg/kg, iv; assay type: ADME, organism-based; design: dose 1 mg/kg, route intravenous; conditions: in vivo; summary of the method: as §1
[12] = Half life in Sprague-Dawley rat at 1 mg/kg, iv; assay type: ADME, organism-based; design: dose 1 mg/kg, route intravenous; conditions: in vivo; summary of the method: as §1
[13] = biological target: hERG (KCNH2) (Homo sapiens, UniProt Q12809); test: in vitro
Sequence of hERG (KCNH2) (Q12809 whole entry): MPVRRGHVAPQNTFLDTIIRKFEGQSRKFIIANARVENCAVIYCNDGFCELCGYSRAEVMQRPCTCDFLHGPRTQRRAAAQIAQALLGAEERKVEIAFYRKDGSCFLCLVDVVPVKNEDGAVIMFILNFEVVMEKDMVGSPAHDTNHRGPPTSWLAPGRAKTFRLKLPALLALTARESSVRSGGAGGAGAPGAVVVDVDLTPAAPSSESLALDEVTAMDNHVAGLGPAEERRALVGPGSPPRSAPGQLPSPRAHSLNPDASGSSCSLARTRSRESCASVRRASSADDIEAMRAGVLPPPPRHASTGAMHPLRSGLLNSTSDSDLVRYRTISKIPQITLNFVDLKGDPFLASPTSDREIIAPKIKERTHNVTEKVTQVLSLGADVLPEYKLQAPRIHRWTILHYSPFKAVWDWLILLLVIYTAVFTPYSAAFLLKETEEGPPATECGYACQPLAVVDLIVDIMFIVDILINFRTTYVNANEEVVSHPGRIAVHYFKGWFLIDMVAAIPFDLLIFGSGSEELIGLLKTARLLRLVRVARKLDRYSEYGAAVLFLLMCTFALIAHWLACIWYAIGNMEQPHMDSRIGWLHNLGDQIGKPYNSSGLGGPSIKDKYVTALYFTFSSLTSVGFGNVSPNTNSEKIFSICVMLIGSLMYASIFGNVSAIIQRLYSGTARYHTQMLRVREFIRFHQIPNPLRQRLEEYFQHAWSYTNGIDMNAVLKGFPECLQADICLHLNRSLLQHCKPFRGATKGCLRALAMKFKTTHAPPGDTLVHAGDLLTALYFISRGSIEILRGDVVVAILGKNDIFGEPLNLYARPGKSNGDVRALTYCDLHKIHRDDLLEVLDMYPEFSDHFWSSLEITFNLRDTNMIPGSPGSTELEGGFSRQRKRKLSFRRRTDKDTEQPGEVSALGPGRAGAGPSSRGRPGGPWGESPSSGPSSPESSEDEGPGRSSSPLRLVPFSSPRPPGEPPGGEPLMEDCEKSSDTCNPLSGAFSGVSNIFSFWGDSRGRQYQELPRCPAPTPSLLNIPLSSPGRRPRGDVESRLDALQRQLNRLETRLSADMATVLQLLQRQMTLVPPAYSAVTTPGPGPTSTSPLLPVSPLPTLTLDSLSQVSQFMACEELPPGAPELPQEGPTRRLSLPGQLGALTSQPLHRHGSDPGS

Sequence of Growth hormone secretagogue receptor type 1 (Q92847 whole entry): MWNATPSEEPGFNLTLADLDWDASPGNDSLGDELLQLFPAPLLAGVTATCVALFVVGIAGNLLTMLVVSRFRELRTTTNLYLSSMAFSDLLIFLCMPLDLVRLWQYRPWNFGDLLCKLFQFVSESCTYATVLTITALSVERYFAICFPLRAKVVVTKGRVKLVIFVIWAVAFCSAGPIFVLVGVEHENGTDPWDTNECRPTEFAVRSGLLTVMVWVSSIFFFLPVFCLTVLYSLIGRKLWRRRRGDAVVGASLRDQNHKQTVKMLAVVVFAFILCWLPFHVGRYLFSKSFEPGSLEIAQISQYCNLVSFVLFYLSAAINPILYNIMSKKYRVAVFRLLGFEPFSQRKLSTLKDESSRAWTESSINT
Sequence of Voltage-gated inwardly rectifying potassium channel KCNH2 (Q12809 whole entry): as the sequence (Q12809 whole entry) above
Sequence of 5-hydroxytryptamine receptor 2B (Homo sapiens) (P41595 whole entry): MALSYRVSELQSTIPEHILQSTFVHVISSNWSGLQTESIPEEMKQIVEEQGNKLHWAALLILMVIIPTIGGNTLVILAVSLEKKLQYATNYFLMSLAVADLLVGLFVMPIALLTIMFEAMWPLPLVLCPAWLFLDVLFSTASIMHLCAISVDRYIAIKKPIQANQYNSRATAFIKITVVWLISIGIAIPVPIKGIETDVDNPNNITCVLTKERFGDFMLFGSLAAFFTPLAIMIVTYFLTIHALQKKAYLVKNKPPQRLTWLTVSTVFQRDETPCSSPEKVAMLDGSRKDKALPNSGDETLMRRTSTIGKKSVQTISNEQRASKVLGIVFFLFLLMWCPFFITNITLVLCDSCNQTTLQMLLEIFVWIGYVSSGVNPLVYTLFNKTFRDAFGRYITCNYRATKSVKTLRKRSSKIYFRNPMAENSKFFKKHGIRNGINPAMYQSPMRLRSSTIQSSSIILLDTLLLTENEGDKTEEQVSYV

Ki [1] [nM]	IC50 [2] [nM]	SMILES	further results
0.5	137	Cc1nc2cnc(Oc3ccc4c(c3)ncn4C)cc2c(=O)n1C[C@H]1CCCN(C(C)C)C1	
1	141	Cc1nc2ccc(Oc3ccc(F)cc3)cc2c(=O)n1C[C@H]1CCCN(C(C)C)C1	inhibition [3]: > 50%; inhibition [4]: > 50%; inhibition [5]: > 50%
0.16	26	Cc1nc2ncc(Oc3ccc(Br)cc3F)cc2c(=O)n1C[C@H]1CCCN(C(C)C)C1	IC50 [6]: 1300 nM
6.7	357	Cc1nc2ncc(Oc3ccc(F)cc3)cc2c(=O)n1C[C@H]1CCCN(C(C)C)C1	
6.6	1440	Cc1nc2cnc(Oc3ccc(F)c4cccnc34)cc2c(=O)n1C[C@H]1CCCN(C(C)C)C1	IC50 [6]: 9400 nM
2	185	Cc1nc2ccc(Oc3ccc(F)cc3)nc2c(=O)n1C[C@H]1CCCN(C(C)C)C1	Vd [7]: 11.9 L/kg; AUC [8]: 523 ng·h/mL; bioavailability [9]: 60%; AUC [10]: 941 ng·h/mL; clearance [11]: 32 mL/min/kg; half-life [12]: 7.16 h
3.1	587	Cc1nc2ncc(Oc3ccc(F)cc3)nc2c(=O)n1C[C@H]1CCCN(C(C)C)C1	Vd [7]: 2.87 L/kg; AUC [8]: 1170 ng·h/mL; bioavailability [9]: 33%; AUC [10]: 1170 ng·h/mL; clearance [11]: 13 mL/min/kg; half-life [12]: 3.01 h
0.3	86.5	Cc1nc2cnc(Oc3ccc4c(c3)OCO4)cc2c(=O)n1C[C@H]1CCCN(C(C)C)C1	
0.2	2	Cc1nc2ccc(Oc3ccc(Cl)cc3F)nc2c(=O)n1C[C@H]1CCCN(C(C)C)C1	Vd [7]: 6.64 L/kg; AUC [8]: 695 ng·h/mL; bioavailability [9]: 35%; AUC [10]: 736 ng·h/mL; clearance [11]: 24 mL/min/kg; half-life [12]: 4.71 h
1.9	142	Cc1nc2ncc(Oc3ccc(F)c4cccnc34)nc2c(=O)n1C[C@H]1CCCN(C(C)C)C1	IC50 [6]: > 33000 nM
3.1	118	COc1ccc2cccc(Oc3ccc4nc(C)n(C[C@H]5CCCN(C(C)C)C5)c(=O)c4n3)c2n1	
1.5	16.5	Cc1nc2ncc(Oc3ccc4c(c3)OCO4)nc2c(=O)n1C[C@H]1CCCN(C(C)C)C1	
3.4	399	Cc1nc2cnc(Oc3ccc(F)cc3)cc2c(=O)n1C[C@H]1CCCN(C(C)C)C1	
5	51.8	Cc1nc2ncc(Oc3ccc4c(c3)ncn4C)nc2c(=O)n1C[C@H]1CCCN(C(C)C)C1	
0.05	1.17	Cc1nc2ncc(Oc3ccc(Br)cc3F)nc2c(=O)n1C[C@H]1CCCN(C(C)C)C1	
0.1	29.2	Cc1nc2cnc(Oc3ccc4ncsc4c3)cc2c(=O)n1C[C@H]1CCCN(C(C)C)C1	IC50 [6]: 2400 nM; pIC50 [6]: 5.62
0.4	37.7	Cc1nc2ccc(Oc3ccc(-c4ccccc4)cc3)nc2c(=O)n1C[C@H]1CCCN(C(C)C)C1	
0.6	102	Cc1nc2ncc(Oc3ccc(Cl)cc3F)nc2c(=O)n1C[C@H]1CCCN(C(C)C)C1	
0.01	2.3	Cc1nc2ccc(Oc3ccc(Br)cc3F)nc2c(=O)n1C[C@H]1CCCN(C(C)C)C1	
0.27	80	Cc1nc2ncc(Oc3ccc(-c4ccccc4)cc3)nc2c(=O)n1C[C@H]1CCCN(C(C)C)C1	
		Cc1nc2cnc(Oc3cccc4cccnc34)cc2c(=O)n1C[C@H]1CCCN(C(C)C)C1	IC50 [6]: 25100 nM; pIC50 [6]: 4.6
1.7	131	Cc1nc2ncc(Oc3ccc(-c4ccccc4)cc3)cc2c(=O)n1C[C@H]1CCCN(C(C)C)C1	
0.01	2.7	Cc1nc2ccc(Oc3ccc4ncsc4c3)nc2c(=O)n1C[C@H]1CCCN(C(C)C)C1	
0.2	146	Cc1nc2cnc(Oc3ccc(Cl)cc3F)cc2c(=O)n1C[C@H]1CCCN(C(C)C)C1	IC50 [6]: 130 nM; pIC50 [6]: 6.89; selectivity ratio [13]: 10
	188	Nc1nc(N)c(-c2ccc(NC(=O)C3CC3)cc2)c(COCc2ccccc2)n1	
0.9	19.2	Cc1nc2ccc(Oc3ccc4c(c3)OCO4)nc2c(=O)n1C[C@H]1CCCN(C(C)C)C1	
	5.6	COc1ccc(Cn2c(CCc3c[nH]c4ccccc34)nnc2[C@@H](Cc2c[nH]c3ccccc23)NC(=O)[C@@H]2CCCN2)c(OC)c1	
2.6	131	Cc1nc2ccc(Oc3ccc(F)c4cccnc34)nc2c(=O)n1C[C@H]1CCCN(C(C)C)C1	IC50 [6]: 130 nM
0.26	5.7	Cc1nc2ncc(Oc3ccc4ncsc4c3)nc2c(=O)n1C[C@H]1CCCN(C(C)C)C1	
